DDE Tn7 FP inh: disrupts Tn7 cyclic peptide binding to fibrin D-Dimer-E complex | P02675 | FP displacement of FITC-Tn7 peptide from fibrin DD(E); 0% = median of compound wells per plate | inhibition, % at 8.3 µM | hit rate 0.13% among 370,000 | AID 720508;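 active = inhibition above the mean of compounds falling within the control limits plus 3 SD of them, cut at about 14% in these data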
Target sequence (P02675 whole entry, looked up): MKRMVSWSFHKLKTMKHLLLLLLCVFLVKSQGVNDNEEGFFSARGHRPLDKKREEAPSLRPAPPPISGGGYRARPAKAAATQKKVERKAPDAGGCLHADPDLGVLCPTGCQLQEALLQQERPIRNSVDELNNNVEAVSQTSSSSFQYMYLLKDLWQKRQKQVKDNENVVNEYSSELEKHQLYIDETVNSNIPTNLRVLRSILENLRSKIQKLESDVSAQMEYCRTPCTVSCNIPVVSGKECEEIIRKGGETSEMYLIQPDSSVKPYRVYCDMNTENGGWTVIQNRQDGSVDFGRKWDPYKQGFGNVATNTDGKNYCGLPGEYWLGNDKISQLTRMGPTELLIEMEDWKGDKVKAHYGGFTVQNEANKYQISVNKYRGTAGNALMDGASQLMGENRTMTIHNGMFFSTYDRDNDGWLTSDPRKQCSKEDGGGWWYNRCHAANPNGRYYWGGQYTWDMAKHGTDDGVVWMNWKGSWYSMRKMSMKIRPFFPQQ
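Assay system: human fibrin DD(E). Input: DD(E) 2 µM final. Medium: Tris buffer with calcium and detergent, pH 7.8. Compound dosing: single point at 8.3 µM. Timing: 10 min plus 3 h, room temperature. Technique: fluorescence polarization of the labelled Tn7 tracer. Read-out: percent inhibition. Replicates: singlicate testing.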
Arrestin-AP2 inh: inhibitors of human beta-arrestin and AP2 interaction. inhibition, % at 10 µM. AID 504490. hit rate 0.31% among 340,000. FITC-arrestin peptide / GST-AP2 beads, flow cytometry; AP2 beta2 appendage carries R879A mutation;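 active = inhibition above a set limit, near 3 SD of compounds lacking own fluorescence, cut at about 54% in these data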
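test system = AP2 appendage R879A on GSH beads | buffer or medium = PBS plus Tween 20 (0.05%) and BSA (0.1%) | incubation = 12 min plus 1 h, RT | detection = bead flow cytometry, FITC channel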
Tn6 DDE FP: inhibitors of Tn6 peptide binding to human fibrin DD(E); Fibrin DD(E) TRITC-Tn6 fluorescence polarization displacement; hit rate 0.21% among 370,000; inhibition, % at 8.3 µM; AID 720509; P02675;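 active = inhibition above a per-campaign cutoff: mean of compounds within control limits plus 3 SD, cut at about 15% in these data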
CAL PDZ FP-1: inhibitors of human CAL PDZ peptide binding; Q9HD26; purified CAL PDZ, TMR-peptide fluorescence polarization, 1 h; inhibition, % at 20 µM; hit rate 0.02% among 330,000; AID 504414;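 active = highest replicate inhibition of at least 40%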
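Test system: purified CerCALP PDZ construct; Compound dosing: one concentration, 20 µM compound; Also added: TMR-labelled reporter peptide T*-PRC34 bound in PDZ groove; Read-out: inhibition from polarization loss; Controls: unlabelled peptide and DMSO controls; Signal: FP readout, S and P plane fluorescence; Incubation: 1 h at RT.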
CAL PDZ FP-2: inhibitors of human CAL PDZ peptide binding. Q9HD26. purified CAL PDZ, TMR-peptide fluorescence polarization, 1 h. inhibition, % at 24.9 µM. hit rate 0.92% among 300,000. AID 602252;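 active = mean inhibition of at least 30% with at least half of replicates also reaching 30%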
Each line names hits and unclear results; the compound was inactive in the other large screens. Most compounds without a hit are left out; they make up all but 1.4% or so of the library.

CCC(C(=O)NN1C(=O)c2ccccc2C1=O)c1ccccc1 (stereo not given)	CAL PDZ FP-1 45.4
O=C(OCC(=O)N1CCc2ccccc2C1)c1cccnc1Cl	CAL PDZ FP-2 71
CN(CC(=O)Nc1ccc(F)cc1)C(=O)COC(=O)c1ccc(=O)n(Cc2ccccc2)n1	DDE Tn7 FP inh 56.4
O=C(NC1CCCC1)C(c1ccncc1)N(CC1CCCO1)C(=O)Cn1nnc(-c2cccs2)n1 (stereo not given)	CAL PDZ FP-2 31.8
CCOc1cc(C(C(=O)NCC2CCCO2)N(C(=O)Cn2nnc3ccccc32)c2ccccc2C)ccc1O (stereo not given)	CAL PDZ FP-2 50
Cc1ccnc2nc(C(=O)OCCOc3ccc(F)cc3)nn12	CAL PDZ FP-1 40
COc1ccc(-n2nc(C(=O)NCC(=O)N3CCN(c4ccccn4)CC3)c3ccccc3c2=O)c(OC)c1	CAL PDZ FP-2 43
Cc1[nH]nc2c1C(c1ccc(Br)cc1)N(c1ccccc1)C2=O (stereo not given)	none (no result: Arrestin-AP2 inh, CAL PDZ FP-1, CAL PDZ FP-2)
COC(=O)c1cccc(Cn2c(Cl)c(/C=N/NC(=O)c3ccccc3Cl)sc2=O)c1	none
O=c1c2ccccc2c2ccccc2c(=O)n1-c1ccccc1	none
COc1ccc(C)cc1-n1c(SCC(=O)Nc2cc(C)on2)nc2sc(C)c(C)c2c1=O	CAL PDZ FP-2 81 (no result: CAL PDZ FP-1)
Cc1ccc(S(=O)(=O)CCC(=O)Nc2cccc(S(=O)(=O)N3CCCCCC3)c2)cc1	CAL PDZ FP-2 32
COC(=O)c1cc(-c2cc(Cl)ccc2OC)c(=O)n2c1CCC2	none (no result: Arrestin-AP2 inh, CAL PDZ FP-1, CAL PDZ FP-2)
O=C(Nc1cccc(C(F)(F)F)c1)c1cc(S(=O)(=O)N2CCCCC2)ccc1N1CCOCC1	none (no result: CAL PDZ FP-2)
CCn1c(SCC(=O)Nc2ccccc2-c2ccccc2)nnc1-c1ccc(C)cc1	none (no result: Arrestin-AP2 inh, CAL PDZ FP-1, CAL PDZ FP-2)
Cc1nc(CN(C)C(=O)C2CCC(=O)N(CCc3cccc(F)c3)C2)cs1 (stereo not given)	CAL PDZ FP-2 57.1
COCC(=O)N(C[C@H]1[C@H](c2ccccc2)[C@@H](CO)N1C(=O)NC(C)C)C(C)C	none (no result: Arrestin-AP2 inh, CAL PDZ FP-1, CAL PDZ FP-2)
CCN(CC)CC(=O)NCC1(c2ccccc2)CCCC1	none
O=C(Nc1ccc(F)cc1)c1cc(Cl)sc1Cl	CAL PDZ FP-2 87
CC(C)C(=O)Nc1nnc(S(=O)(=O)N(C)c2ccc(Cl)cc2)s1	CAL PDZ FP-2 45 (no result: CAL PDZ FP-1)
O=C(Nc1cccc(Br)c1)c1cc(=O)c2ccccc2o1	none
COc1cccc(/C=N/NC(=O)c2c(C)nc3ccc(Cl)cn23)c1O	CAL PDZ FP-2 62
COc1ccc(N(C(=O)c2snc(C(N)=O)c2N)C(C(=O)NCc2ccccc2)c2ccc(O)cc2)cc1 (stereo not given)	CAL PDZ FP-2 51
O=C(CSc1nccc(-c2cccs2)n1)Nc1cccc(Cl)c1Cl	CAL PDZ FP-2 51.4
Cc1ccnc2nc(C(=O)OCCOc3ccc(Cl)cc3)nn12	none
CN(C)CCCCOc1ccc(Br)cc1Cl	CAL PDZ FP-2 83
O=C(CSc1nnc(COc2ccccc2)n1-c1ccccc1)Nc1ccc2c(c1)OCCO2	none (no result: Arrestin-AP2 inh, CAL PDZ FP-1, CAL PDZ FP-2)
CCOC(=O)C1(C)NC(c2cc(OC)c(OC)c(OC)c2)C2C(=O)N(CC)C(=O)C21 (stereo not given)	CAL PDZ FP-2 67.0
O=C(CN1CCN(C(=O)c2ccco2)CC1)Nc1ccccc1	none
O=C(CCCc1nc(-c2ccc(Cl)cc2)no1)NC1CCCC1	CAL PDZ FP-2 74
CCN1C(=O)c2ccc(C(=O)Nc3ncc(C)s3)cc2C1=O	CAL PDZ FP-2 46.5
COC(=O)[C@]12C[C@H](CC(=O)NCCCN3CCCC3=O)C(=O)N(CCC3=CCCCC3)C1=C[C@H](C1CCCC1)O[C@@H]2C	none (no result: Arrestin-AP2 inh, CAL PDZ FP-1, CAL PDZ FP-2)
Clc1ccc2nc3ccccn3c2c1	CAL PDZ FP-2 53.4
COCCCNCCCCOc1ccc(Br)cc1Cl	none
CCc1csc(N2[C@H](CN(CCOC)S(=O)(=O)c3ccccc3[N+](=O)[O-])[C@H](c3ccccc3)[C@@H]2CO)n1	none (no result: Arrestin-AP2 inh, CAL PDZ FP-1, CAL PDZ FP-2)
O=C(C1=C(O)C(=O)N(CCN2CCOCC2)C1c1ccccc1)c1cccs1 (stereo not given)	CAL PDZ FP-2 31.5
COc1ccc(N(C(=O)c2csnn2)C(C(=O)NC2CCCC2)c2cccs2)cc1 (stereo not given)	CAL PDZ FP-2 44.1
COc1cccc(C(=O)Nc2ccc3nc4n(c(=O)c3c2)CCCC4)c1	CAL PDZ FP-2 63.1
CCOc1ccccc1-c1c2cc(O)c(=O)cc-2oc2cc(O)c(O)cc12	CAL PDZ FP-1 126.3, CAL PDZ FP-2 42.5 (no result: DDE Tn7 FP inh, Tn6 DDE FP)
Cc1cc(=O)n(CC(=O)O)c2ccccc12	none (no result: CAL PDZ FP-2)
Nc1nc(SCc2ccccc2)c2ncn(Cc3ccccc3)c2n1	CAL PDZ FP-2 41
CCCCOCCCNC(=O)C[C@H]1C[C@@]2(C(=O)OC)C(=C[C@H](C(C)C)O[C@@H]2C2CC2)N(Cc2ccc(Cl)cc2Cl)C1=O	none (no result: Arrestin-AP2 inh, CAL PDZ FP-1, CAL PDZ FP-2)
COCCCNC(=O)c1nnn2c1nc(N)c1cc(Cl)ccc12	none (no result: Arrestin-AP2 inh, CAL PDZ FP-1, CAL PDZ FP-2)
C[C@H]1[C@@H](O)CC[C@@]23CCCN2C(=O)CCC[C@@H]13	none (no result: Arrestin-AP2 inh, CAL PDZ FP-1, CAL PDZ FP-2)
O=[N+]([O-])c1c(Nc2ccccc2O)ccc2nonc12	CAL PDZ FP-2 36.1
CC(C)C[C@@H]1COc2cc(Br)ccc2S(=O)(=O)N1Cc1cn(Cc2ccc(C(F)(F)F)cc2)nn1	none (no result: Arrestin-AP2 inh, CAL PDZ FP-1, CAL PDZ FP-2)
CN(C)[C@@H]1CCN(c2ccc3c(c2)O[C@H]2CCN(C2)S3(=O)=O)C1	none (no result: Arrestin-AP2 inh, CAL PDZ FP-1, CAL PDZ FP-2)
c1ccc(Nc2cccc(Nc3ccccc3)c2)cc1	none
CCC(CC)c1nnc(NC(=O)CCS(=O)(=O)Cc2ccccc2)s1	CAL PDZ FP-2 41
COc1ccc(/C=N/NC(=O)c2cccnc2)cc1O	CAL PDZ FP-2 37.4
Cc1cc(C)cc(C(=O)OCCCN(C)C2CN(Cc3cn(Cc4ccccc4Cl)nn3)S(=O)(=O)C2)c1 (stereo not given)	none (no result: Arrestin-AP2 inh, CAL PDZ FP-1, CAL PDZ FP-2)
COCC#Cc1cnc2c(c1)C(=O)N([C@@H](C)CO)C[C@H](C)[C@H](CN(C)C(=O)c1ccc3c(c1)OCO3)O2	none (no result: Arrestin-AP2 inh, CAL PDZ FP-1, CAL PDZ FP-2)
Cc1cn(C(C)C)c(=O)n(-c2ccccc2)c1=O	CAL PDZ FP-2 33 (no result: CAL PDZ FP-1)
COCCNC(=O)c1cccc(OC2CCN(Cc3ccc(C(=O)OC)cc3)CC2)c1	none
C=CCN1C(=O)[C@H](CC(=O)N2CCN(C(=O)C3CC3)CC2)[C@@]2(C(=O)OCC)CCCC=C12	none (no result: Arrestin-AP2 inh, CAL PDZ FP-1, CAL PDZ FP-2)
Cc1ccc(C)c(N(C(=O)c2csnn2)C(C(=O)NC2CCCCC2)c2ccncc2)c1 (stereo not given)	none
Cc1cc[n+](-c2[nH]c(=O)sc2/C=N/NC([S-])=Nc2ccccc2)cc1	none
CCC(C(=O)Nc1ccccc1)c1ccccc1 (stereo not given)	none
O=C(N/N=C/c1cccnc1)c1cccc(F)c1	CAL PDZ FP-2 51.6 (no result: CAL PDZ FP-1)
CC(C)CNC(=O)OCc1cn(Cc2cccc(Cl)c2)nn1	none (no result: Arrestin-AP2 inh, CAL PDZ FP-1, CAL PDZ FP-2)

Source: PubChem
